Laboratory results reported in ChEMBL document CHEMBL1146083, “Novel potent and efficacious nonpeptidic urotensin II receptor agonists” (J Med Chem, 2006).
Active and inactive are the calls of the source. No cut-off for these calls is given here.

Tests used:
[1] = target: T1, Urotensin-2 receptor (Homo sapiens) (UniProt Q9UKP6); assay: (§1) Activity against human urotensin-2 receptor expressed in NIH3T3 cells; format: cell-based
T1 sequence (whole entry): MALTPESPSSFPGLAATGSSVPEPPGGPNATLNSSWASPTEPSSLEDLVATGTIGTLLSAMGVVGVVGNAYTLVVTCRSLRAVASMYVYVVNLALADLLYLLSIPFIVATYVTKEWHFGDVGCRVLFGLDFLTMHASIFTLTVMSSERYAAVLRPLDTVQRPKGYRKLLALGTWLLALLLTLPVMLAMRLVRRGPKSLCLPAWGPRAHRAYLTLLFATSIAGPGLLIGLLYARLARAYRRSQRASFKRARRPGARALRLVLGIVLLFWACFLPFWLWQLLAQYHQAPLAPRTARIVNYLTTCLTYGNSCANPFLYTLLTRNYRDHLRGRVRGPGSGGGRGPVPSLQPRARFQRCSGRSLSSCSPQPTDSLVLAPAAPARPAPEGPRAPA
Outline: (§2)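 R-SAT functional agonist assay. NIH-3T3 cells grown to 80% confluence in DMEM with 10% bovine calf serum, then transfected for 18 h with human UII receptor plus β-galactosidase marker. Cells frozen, thawed and plated in DMEM with 0.4% calf serum and 30% UltraCulture onto compound. Five-day incubation in 5% CO2, then reporter read at 420 nm. Eight doses in triplicate; pEC50 averaged over 2-6 determinations; efficacy normalized to UII as 100%.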

Urotensin-2 receptor = target: T2, Urotensin-2 receptor (Homo sapiens, UniProt Q9UKP6); assay: as §1; format: cell-based; outline: as §2
T2 sequence (Q9UKP6 whole entry): T1 sequence (whole entry)

Row | SMILES | Efficacy [1] [%] | EC50 (Urotensin-2 receptor) [nM] | Log EC50 [1]
1 | COc1cccc(NC(=O)OC(CCN(C)C)c2ccc(Cl)cc2)c1 (configuration not stated) | 136 |  | 
2 | CN(C)CCC(OC(=O)Nc1ccc(C(C)(C)C)cc1)c1ccc(Cl)cc1 (configuration not stated) | 105 | 1820 | 
3 | CN(C)CCC(OC(=O)c1cn(C)c2ccccc12)c1ccc(Cl)cc1 (configuration not stated) | 104 | 1510 | 
4 | COc1ccc(NC(=O)NC(CCN(C)C)c2ccc(Cl)cc2)cc1 (configuration not stated) | 195 | 2000 | 
5 | CN(C)CCC(NC(=O)Nc1ccc2ccccc2c1)c1ccc(Cl)cc1 (configuration not stated) | 106 | 288 | 
6 | CN(C)CCC(NC(=O)c1ccc2c(c1)OCO2)c1ccc(Cl)cc1 (configuration not stated) | 154 |  | 
7 | CN(C)CC[C@H](NC(=O)c1ccc2ccccc2c1)c1ccc(Cl)cc1 | 109 | 407 | 
8 | Cc1cccc(C(=O)OC(CCN(C)C)c2ccc(Cl)cc2)c1C (configuration not stated) | 91 | 1150 | 
9 | CN(C)CCC(NC(=O)c1ccccc1)c1ccc(Cl)cc1 (configuration not stated) | 158 |  | 
10 | CN(C)CCC(OC(=O)Nc1ccc(-c2ccccc2)cc1)c1ccc(Cl)cc1 (configuration not stated) | 58 | 269 | 
11 | CN(C)CC[C@@H](NC(=O)c1ccc(-c2ccccc2)cc1)c1ccc(Cl)cc1 | 96 | 1450 | 
12 | CN(C)CCC(OC(=O)c1ccc2ccccc2c1)c1ccc(Cl)cc1 (configuration not stated) | 49 |  | 
13 | Cc1cccc(Cl)c1C(=O)NC(CCN(C)C)c1ccc(Cl)cc1 (configuration not stated) | 105 |  | 
14 | Cc1ccc(C)c(C(=O)NC(CCN(C)C)c2ccc(Cl)cc2)c1 (configuration not stated) | 164 |  | 
15 | COc1ccccc1COC(CCN(C)C)c1ccc(Cl)cc1 (configuration not stated) |  |  | inactive
16 | CN(C)CCC(NC(=O)Cc1ccccc1)c1ccc(Cl)cc1 (configuration not stated) | 155 |  | 
17 | CO[C@@H](C(=O)N[C@H](CCN(C)C)c1ccc(Cl)cc1)c1ccccc1 | 112 | 5010 | 
18 | Cc1ccc(C)c(C(=O)OC(CCN(C)C)c2ccc(Cl)cc2)c1 (configuration not stated) | 86 |  | 
19 | CN(C)CCC(NC(=O)c1ccc(-c2ccccc2)cc1)c1ccc(Cl)cc1 (configuration not stated) | 116 |  | 
20 | Cc1ccccc1C(=O)NC(CCN(C)C)c1ccc(Cl)cc1 (configuration not stated) | 175 |  | 
21 | Cc1ccc(COC(CCN(C)C)c2ccc(Cl)cc2)cc1 (configuration not stated) |  |  | inactive
22 | Cc1ccc(C(=O)OC(CCN(C)C)c2ccc(Cl)cc2)cc1 (configuration not stated) | 56 |  | 

Row | SMILES | Efficacy [1] [%] | EC50 (Urotensin-2 receptor) [nM] | Log EC50 [1]
23 | COc1cccc(C(=O)NC(CCN(C)C)c2ccc(Cl)cc2)c1C (configuration not stated) | 179 |  | 
24 | CCc1ccccc1C(=O)N[C@@H](CCN(C)C)c1ccc(Cl)cc1 | 140 | 1020 | 
25 | CN(C)CCC(OC(=O)c1ccc(C(F)(F)F)cc1)c1ccc(Cl)cc1 (configuration not stated) | 47 | 1740 | 
26 | Cc1ccsc1C(=O)OC(CCN(C)C)c1ccc(Cl)cc1 (configuration not stated) | 119 |  | 
27 | COc1cccc(C(=O)OC(CCN(C)C)c2ccc(Cl)cc2)c1C (configuration not stated) | 88 | 1950 | 
28 | CN(C)CCC(NC(=O)c1ccc(C(F)(F)F)cc1)c1ccc(Cl)cc1 (configuration not stated) | 115 | 77.6 | 
29 | CN(C)CCC(NC(=O)Nc1ccc(-c2ccccc2)cc1)c1ccc(Cl)cc1 (configuration not stated) | 91 | 145 | 
30 | Cc1ccccc1C(=O)OC(CCN(C)C)c1ccc(Cl)cc1 (configuration not stated) | 126 |  | 
31 | Cc1ccccc1NC(=O)NC(CCN(C)C)c1ccc(Cl)cc1 (configuration not stated) | 175 |  | 
32 | COc1ccc(NC(=O)OC(CCN(C)C)c2ccc(Cl)cc2)cc1 (configuration not stated) | 170 | 1660 | 
33 | CN(C)CCC1(c2ccc(Cl)cc2)Cc2ccccc2C(=O)O1 (configuration not stated) | 133 | 1120 | 
34 | CN(C)CCC(NC(=O)Nc1ccc(Oc2ccccc2)cc1)c1ccc(Cl)cc1 (configuration not stated) | 108 | 110 | 
35 | CN(C)CCC(NC(=O)NCc1ccccc1)c1ccc(Cl)cc1 (configuration not stated) | 179 | 2000 | 
36 | Cc1cc2c(cc1C)C(=O)OC(CCN(C)C)(c1ccc(Cl)cc1)C2 (configuration not stated) | 146 | 135 | 
37 | Cc1c(Cl)cccc1C(=O)OC(CCN(C)C)c1ccc(Cl)cc1 (configuration not stated) | 118 |  | 
38 | Cc1ccc(S(=O)(=O)NC(CCN(C)C)c2ccc(Cl)cc2)cc1 (configuration not stated) | 74 |  | 
39 | CN(C)CCC(OC(=O)c1cc2ccccc2n1C)c1ccc(Cl)cc1 (configuration not stated) | 73 | 1380 | 
40 | Cc1cccc(C(=O)NC(CCN(C)C)c2ccc(Cl)cc2)c1C (configuration not stated) | 159 |  | 
41 | COc1cccc(NC(=O)NC(CCN(C)C)c2ccc(Cl)cc2)c1 (configuration not stated) | 146 |  | 
42 | Cc1ccccc1NC(=O)OC(CCN(C)C)c1ccc(Cl)cc1 (configuration not stated) | 176 |  | 
43 | CN(C)CCC(NS(=O)(=O)c1ccc2ccccc2c1)c1ccc(Cl)cc1 (configuration not stated) |  |  | inactive
44 | CN(C)CC[C@H](NC(=O)c1ccc(-c2ccccc2)cc1)c1ccc(Cl)cc1 | 116 | 32.4 | 

Row | SMILES | Efficacy [1] [%] | EC50 (Urotensin-2 receptor) [nM] | Log EC50 [1]
45 | CN(C)CCC(OC(=O)c1cccc2ccccc12)c1ccc(Cl)cc1 (configuration not stated) | 95 |  | 
46 | CN(C)CCC(OC(=O)NCc1ccccc1)c1ccc(Cl)cc1 (configuration not stated) | 180 |  | 
47 | Cc1cc(C)c(C(=O)OC(CCN(C)C)c2ccc(Cl)cc2)cc1C (configuration not stated) | 60 |  | 
48 | CO[C@@H](C(=O)N[C@@H](CCN(C)C)c1ccc(Cl)cc1)c1ccccc1 | 165 | 871 | 
49 | COc1ccc(C(=O)OC(CCN(C)C)c2ccc(Cl)cc2)cc1 (configuration not stated) | 84 | 2190 | 
50 | Cc1ccc(C(=O)NC(CCN(C)C)c2ccc(Cl)cc2)c(C)c1 (configuration not stated) | 147 |  | 
51 | CN(C)CCC(OC(=O)Nc1ccc(C(F)(F)F)cc1)c1ccc(Cl)cc1 (configuration not stated) | 94 | 251 | 
52 | Cc1c(Cl)cccc1C(=O)NC(CCN(C)C)c1ccc(Cl)cc1 (configuration not stated) | 142 |  | 
53 | CN(C)CCC(NC(=O)Nc1ccc(C(C)(C)C)cc1)c1ccc(Cl)cc1 (configuration not stated) | 103 | 275 | 
54 | CCc1ccccc1C(=O)OC(CCN(C)C)c1ccc(Cl)cc1 (configuration not stated) | 128 |  | 
55 | Cc1cc(C)c(C(=O)NC(CCN(C)C)c2ccc(Cl)cc2)cc1C (configuration not stated) | 159 |  | 
56 | CN(C)CCC(OC(=O)c1ccc(-c2ccccc2)cc1)c1ccc(Cl)cc1 (configuration not stated) | 53 |  | 
57 | Cc1cc(Br)ccc1C(=O)OC(CCN(C)C)c1ccc(Cl)cc1 (configuration not stated) | 95 |  | 
58 | CN(C)CCC(NC(=O)c1ccc(Oc2ccccc2)cc1)c1ccc(Cl)cc1 (configuration not stated) | 89 |  | 
59 | CN(C)CCC(NC(=O)c1ccc(N(C)C)cc1)c1ccc(Cl)cc1 (configuration not stated) | 150 |  | 
60 | COc1ccc(C(=O)NC(CCN(C)C)c2ccc(Cl)cc2)cc1 (configuration not stated) | 162 |  | 
61 | CN(C)CCC(NS(=O)(=O)c1ccc(-c2ccccc2)cc1)c1ccc(Cl)cc1 (configuration not stated) |  |  | inactive
62 | CN(C)CCC(NC(=O)Nc1ccc(C(F)(F)F)cc1)c1ccc(Cl)cc1 (configuration not stated) | 105 | 117 | 
63 | CN(C)CCC(OC(=O)Nc1ccc(Oc2ccccc2)cc1)c1ccc(Cl)cc1 (configuration not stated) | 107 | 191 | 
64 | CN(C)CCC(OC(=O)Nc1ccc2ccccc2c1)c1ccc(Cl)cc1 (configuration not stated) | 89 | 525 | 
